From ChEMBL document CHEMBL1159009, “Anti-influenza virus effect of some propolis constituents and their analogues (esters of substituted cinnamic acids)” (J Nat Prod, 1992)
Converted amounts (≈) assume the structure as drawn.

Tests used:
Influenza A virus = assay: microbe, parasite or virus in culture; type: functional, Chorioallantoic membrane; settings: A/Puerto Rico/8/1934(H1N1), 48 h
[1] = Toxicity in hen chorioallantoic membrane assessed as maximum tolerable concentration causing no morphological changes; parameters: species or system Gallus gallus; settings: chicken, read-out: Activity
In short: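 Surviving chorioallantoic membrane cultures (membranes only) from 11-13-day-old embryonated hen's eggs were exposed to increasing concentrations and followed for 72 h. MTC was the highest concentration causing no morphological changes in the CAM.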

Influenza A virus H3N2 [2] = assay: microbe, parasite or virus in culture; type: functional, Influenza A virus (A/Hong Kong/1/1968(H3N2)), Chorioallantoic membrane; settings: 48 h
Influenza A virus H3N2 [3] = assay: Antiviral activity against influenza A virus (A/Hong Kong/1/1968(H3N2)) infected in hen eggs assessed as hemagglutinination titre level at 1 mg/ml; type: functional
In short: (§1)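 11-day-old embryonated hen's eggs received 0.2 ml of substance 1 h before infection with A/Hong Kong/1/68 (H3N2) from allantoic fluid. Read-out was the mean geometrical hemagglutination titer, compared with a virus control for each dose.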

Influenza A virus H3N2 [4] = assay: Antiviral activity against influenza A virus (A/Hong Kong/1/1968(H3N2)) infected in hen eggs assessed as hemagglutinination titre level at 2.5 mg/ml; type: functional
In short: as §1

Influenza A virus H3N2 [5] = type: functional, Influenza A virus (A/Hong Kong/1/1968(H3N2)), Chorioallantoic membrane
Influenza A virus H3N2 [6] = type: functional, Influenza A virus (A/Hong Kong/1/1968(H3N2)), Chorioallantoic membrane; remark: listed apart in the source
Influenza A virus H3N2 [7] = type: functional, Influenza A virus (A/Hong Kong/1/1968(H3N2)), Chorioallantoic membrane; remark: listed apart in the source
Influenza A virus H3N2 [8] = type: functional, Influenza A virus (A/Hong Kong/1/1968(H3N2)), Chorioallantoic membrane; remark: listed apart in the source
Influenza A virus H3N2 [9] = type: functional, Influenza A virus (A/Hong Kong/1/1968(H3N2)), Chorioallantoic membrane; remark: listed apart in the source
Influenza A virus H3N2 [10] = type: functional, Influenza A virus (A/Hong Kong/1/1968(H3N2)), Chorioallantoic membrane; remark: listed apart in the source
Influenza A virus H3N2 [11] = assay: Antiviral activity against influenza A virus (A/Hong Kong/1/1968(H3N2)) infected in hen eggs assessed as hemagglutinination titre level at 5 mg/ml; type: functional
In short: as §1

[12] = Toxicity in hen egg assessed as maximum tolerable concentration causing no morphological changes; parameters: species or system Gallus gallus; settings: chicken, read-out: Activity
Influenza A virus H3N2 [13] = type: functional, Influenza A virus (A/Hong Kong/1/1968(H3N2)), Chorioallantoic membrane; remark: listed apart in the source

| Compound | MIC (Influenza A virus) [µg/mL] | MNTC [1] [µg/mL] | MIC (Influenza A virus H3N2 [2]) [µg/mL] | other results |
| --- | --- | --- | --- | --- |
| COc1cc(/C=C/C(=O)OCc2ccccc2)ccc1O [BENZYL FERULATE] | > 50 | 50 | > 50 |  |
| COc1cc(/C=C/C(=O)OCCc2ccccc2)ccc1O | > 50 | 50 | > 50 |  |
| O=C(/C=C/c1ccc(O)c(O)c1)OCCc1ccccc1 [CAFFEIC ACID PHENETHYL ESTER] | 50 (≈ 176 µM) | 50 | 25 (≈ 87.9 µM) |  |
| O=C(/C=C/c1ccc(O)c(O)c1)OCc1ccccc1 [BENZYL CAFFEATE] | > 50 | 50 | 25 (≈ 92.5 µM) |  |
| CC(C)CCOC(=O)/C=C/c1ccc(O)c(O)c1 | 25 (≈ 99.9 µM) | 50 | 25 (≈ 99.9 µM) |  |
| COc1cc(/C=C/C(=O)OCCC(C)C)ccc1O [ISOPENTYL FERULATE] | > 200 | 400 | 50 (≈ 189 µM) | Activity (Influenza A virus H3N2 [3]): 9.4; Activity (Influenza A virus H3N2 [4]): 7.35; log10CCID50 (Influenza A virus H3N2 [5]): 1.5; deltalog10CCID50 (Influenza A virus H3N2 [6]): 2; deltalog10CCID50 (Influenza A virus H3N2 [7]): 2; deltalog10CCID50 (Influenza A virus H3N2 [8]): >2.5; log10CCID50 (Influenza A virus H3N2 [9]): 1.5; log10CCID50 (Influenza A virus H3N2 [10]): <1; Activity (Influenza A virus H3N2 [11]): 6.45; MNTC [12]: 10000 µg/mL; log10CCID50 (Influenza A virus H3N2 [13]): 3 |
